Bridge positions count the residues as written; N and C are the ends. Square brackets hold non-standard residues; d marks the D form. Peptide text beside a SMILES is read from it. * marks the point of attachment. Phe(4-NO2) = N[C@@H](Cc1ccc([N+](=O)[O-])cc1)C(=O)O; X1 = Cc1cc(C(N)=O)cc(C)c1C[C@H](C)C(=O)*; Phe(4-F) = N[C@@H](Cc1ccc(F)cc1)C(=O)O; d2Nal = N[C@H](Cc1ccc2ccccc2c1)C(=O)O; Dmt = Cc1cc(O)cc(C)c1C[C@H](N)C(=O)O; dPen = CC(C)(S)[C@@H](N)C(=O)O; Pen = CC(C)(S)[C@H](N)C(=O)O; Sar = CNCC(=O)O
Experiments:
Mu-type opioid receptor [1] = target: Mu-type opioid receptor (Cavia porcellus, UniProt P97266); experiment: (§1) Antagonist activity against mu opioid receptor in guinea pig ileum assessed as effect on TAPP-induced response; assay type: functional, tissue-based
In short: (§2)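 Isolated tissue bioassays: mu and kappa antagonism measured in guinea pig ileum, delta antagonism in mouse vas deferens. Antagonist potency expressed as Ke (nM).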

[2] = target: Kappa-type opioid receptor (Cavia porcellus) (UniProt P41144); experiment: Antagonist activity against kappa opioid receptor in guinea pig ileum assessed as effect on U50488-induced response; assay type: functional, tissue-based; in short: as §2
[3] = target: Mu-type opioid receptor (Cavia porcellus) (UniProt P97266); experiment: as §1; assay type: functional, tissue-based; in short: as §2
[4] = target: Delta-type opioid receptor (Mus musculus) (UniProt P32300); experiment: (§3) Antagonist activity against delta opioid receptor in mouse vas deference assessed as effect on DPDPE-induced response; assay type: functional; in short: as §2
[5] = target: Kappa-type opioid receptor (Cavia porcellus, UniProt P41144); experiment: Displacement of [3H]U69593 from kappa opioid receptor in guinea pig brain membrane; assay type: cell membranes
[6] = target: Delta-type opioid receptor (Mus musculus, UniProt P32300); experiment: as §3; assay type: functional; in short: as §2
Mu-type opioid receptor [7] = target: Mu-type opioid receptor (Rattus norvegicus, UniProt P33535); experiment: Displacement of [3H]DAMGO from mu opioid receptor in rat brain membrane; assay type: cell membranes
In short: (§4)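 Opioid receptor binding in rat brain membrane preparations. Affinity expressed as Ki (nM).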

[8] = target: Delta-type opioid receptor (Rattus norvegicus, UniProt P33533); experiment: Displacement of [3H]DSLET from delta opioid receptor in rat brain membrane; assay type: cell membranes; in short: as §4
Delta-type opioid receptor (Rattus norvegicus, UniProt P33533), sequence (P33533 whole entry): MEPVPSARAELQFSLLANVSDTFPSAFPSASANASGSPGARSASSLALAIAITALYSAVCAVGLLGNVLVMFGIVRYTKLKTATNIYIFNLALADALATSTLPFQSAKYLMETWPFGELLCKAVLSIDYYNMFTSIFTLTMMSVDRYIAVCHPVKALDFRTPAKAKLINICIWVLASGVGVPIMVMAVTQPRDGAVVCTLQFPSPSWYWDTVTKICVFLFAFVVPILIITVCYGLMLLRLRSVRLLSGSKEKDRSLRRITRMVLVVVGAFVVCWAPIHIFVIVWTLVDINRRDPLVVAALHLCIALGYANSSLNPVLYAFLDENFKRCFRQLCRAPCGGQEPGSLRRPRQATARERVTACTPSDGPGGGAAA

Mu-type opioid receptor (Cavia porcellus), sequence (P97266 whole entry): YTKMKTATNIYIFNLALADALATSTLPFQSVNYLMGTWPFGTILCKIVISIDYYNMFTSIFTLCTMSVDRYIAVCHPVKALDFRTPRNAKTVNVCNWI
Mu-type opioid receptor (Cavia porcellus, UniProt P97266), sequence (P97266 whole entry): as above
Kappa-type opioid receptor, sequence (P41144 whole entry): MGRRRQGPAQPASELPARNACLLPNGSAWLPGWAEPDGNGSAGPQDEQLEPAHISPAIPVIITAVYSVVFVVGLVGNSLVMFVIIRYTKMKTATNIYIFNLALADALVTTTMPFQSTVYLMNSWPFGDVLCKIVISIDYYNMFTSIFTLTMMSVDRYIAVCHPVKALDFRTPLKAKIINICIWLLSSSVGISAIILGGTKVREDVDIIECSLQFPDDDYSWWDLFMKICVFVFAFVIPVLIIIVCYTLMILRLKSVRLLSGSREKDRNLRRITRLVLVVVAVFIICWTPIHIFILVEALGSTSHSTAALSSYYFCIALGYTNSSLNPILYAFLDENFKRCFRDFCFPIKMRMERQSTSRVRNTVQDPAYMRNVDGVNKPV
Kappa-type opioid receptor (Cavia porcellus), sequence (P41144 whole entry): as above
Delta-type opioid receptor (Mus musculus), sequence (P32300 whole entry): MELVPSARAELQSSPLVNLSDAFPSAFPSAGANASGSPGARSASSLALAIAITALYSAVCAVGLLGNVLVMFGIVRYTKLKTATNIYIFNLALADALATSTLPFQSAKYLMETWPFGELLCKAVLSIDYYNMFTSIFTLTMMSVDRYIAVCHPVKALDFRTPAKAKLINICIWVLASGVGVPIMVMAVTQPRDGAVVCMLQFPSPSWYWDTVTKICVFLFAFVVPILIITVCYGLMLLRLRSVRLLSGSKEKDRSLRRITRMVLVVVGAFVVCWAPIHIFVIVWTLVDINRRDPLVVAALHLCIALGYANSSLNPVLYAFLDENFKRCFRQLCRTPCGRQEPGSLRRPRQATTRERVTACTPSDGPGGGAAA
Mu-type opioid receptor (Rattus norvegicus, UniProt P33535), sequence (P33535 whole entry): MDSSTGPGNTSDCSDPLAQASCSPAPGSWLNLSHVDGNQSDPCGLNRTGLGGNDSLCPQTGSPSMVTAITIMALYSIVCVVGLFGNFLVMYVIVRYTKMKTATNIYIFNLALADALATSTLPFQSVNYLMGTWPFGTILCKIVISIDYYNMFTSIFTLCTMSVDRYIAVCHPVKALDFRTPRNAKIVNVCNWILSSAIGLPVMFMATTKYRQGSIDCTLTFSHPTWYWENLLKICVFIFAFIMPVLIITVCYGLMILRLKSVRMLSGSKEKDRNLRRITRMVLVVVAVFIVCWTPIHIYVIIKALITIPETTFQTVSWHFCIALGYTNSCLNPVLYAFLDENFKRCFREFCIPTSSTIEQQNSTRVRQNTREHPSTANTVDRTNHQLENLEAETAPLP
Delta-type opioid receptor (Mus musculus, UniProt P32300), sequence (P32300 whole entry): as the sequence (P32300 whole entry) above

Structure (SMILES) | Ki (Mu-type opioid receptor [1]) [nM] | Ke [2] [nM] | Ke [3] [nM] | Ke [4] [nM] | Ki [5] [nM] | other results
Cc1cc(O)cc(C)c1C[C@H](N)C(=O)N1CCC[C@H]1C(=O)N[C@@H](Cc1ccccc1)C(=O)N[C@H](Cc1ccc2ccccc2c1)C(N)=O [ANTANAL-2] (H-[Dmt]PF[d2Nal]-NH2) | 1.52 | – | – | – | – | –
Cc1cc(C(N)=O)cc(C)c1C[C@H](C)C(=O)N[C@H]1C(=O)NCC(=O)N[C@@H](Cc2ccc(F)cc2)C(=O)N[C@H](C(=O)N[C@@H](Cc2ccccc2)C(=O)O)C(C)(C)SSC1(C)C (X1-[dPen]G[Phe(4-F)][Pen]F-OH; disulfide 1-4) | – | 9980 | 1170 | 0.326 | – | –
Cc1cc(C(N)=O)cc(C)c1C[C@H](C)C(=O)N[C@@H]1CSSC[C@H](C(N)=O)NC(=O)[C@H](Cc2ccc([N+](=O)[O-])cc2)NC(=O)CNC1=O (X1-[dC]G[Phe(4-NO2)][dC]-NH2; disulfide 1-4) | – | 18.9 | 1.24 | 9.78 | – | –
Cc1cc(O)cc(C)c1C[C@H](C)C(=O)N[C@@H]1CSSC[C@H](C(N)=O)NC(=O)[C@H](Cc2ccc([N+](=O)[O-])cc2)NC(=O)CNC1=O | – | 6.41 | 1.48 | 3.48 | 92.8 | –
C[C@@H](O)[C@H](NC(=O)[C@H]1NC(=O)[C@H]([C@@H](C)O)NC(=O)[C@H](CCCN)NC(=O)[C@@H](Cc2c[nH]c3ccccc23)NC(=O)[C@H](Cc2ccc(O)cc2)NC(=O)[C@@H](NC(=O)[C@H](N)Cc2ccccc2)CSSC1(C)C)C(N)=O | – | – | – | – | – | IC50 (Mu-type opioid receptor [1]): 2.8 nM
Cc1cc(O)cc(C)c1C[C@H](N)C(=O)N1CCC[C@H]1C(=O)N[C@@H](Cc1c[nH]c2ccccc12)C(=O)N[C@H](Cc1ccc2ccccc2c1)C(N)=O [ANTANAL-1] (H-[Dmt]PW[d2Nal]-NH2) | 2.38 | – | – | – | – | –
Cc1cc(O)cc(C)c1CCC(=O)N[C@@H]1CCCCNC(=O)NC[C@@H](C(N)=O)NC(=O)[C@H](Cc2ccccc2)NC(=O)CNC1=O | 15.5 | – | – | – | – | Ki [6]: 273 nM
Cc1cc(O)cc(C)c1C[C@H](N)C(=O)N(C)CC(=O)N[C@@H](Cc1ccccc1)C(=O)N[C@H](Cc1ccc2ccccc2c1)C(N)=O (H-[Dmt][Sar]F[d2Nal]-NH2) | – | – | 2.34 | 305 | – | –
Cc1cc(O)cc(C)c1C[C@H](C)C(=O)N[C@H]1C(=O)NCC(=O)N[C@@H](Cc2ccc(F)cc2)C(=O)N[C@H](C(=O)N[C@@H](Cc2ccccc2)C(=O)O)C(C)(C)SSC1(C)C | – | 4370 | 668 | 0.785 | 3710 | Ki (Mu-type opioid receptor [7]): 406 nM; Ki [8]: 2.32 nM
CC[C@H](C)[C@H](NC(=O)[C@H](CCCNC(=N)N)NC(=O)[C@H](CCCNC(=N)N)NC(=O)[C@H](CC(C)C)NC(=O)[C@H](Cc1ccccc1)NC(=O)CNC(=O)CNC(=O)[C@@H](C)Cc1c(C)cc(C(N)=O)cc1C)C(=O)N[C@@H](CCCNC(=N)N)C(=O)N1CCC[C@H]1C(=O)N[C@@H](CCCCN)C(N)=O | – | 5.96 | 401 | 843 | 26 | Ki (Mu-type opioid receptor [7]): 29.6 nM; Ki [8]: 27.2 nM

Source: ChEMBL document CHEMBL1140138, “Novel opioid peptide derived antagonists containing (2S)-2-methyl-3-(2,6-dimethyl-4-carbamoylphenyl)propanoic acid [(2S)-Mdcp]” (J Med Chem, 2008)
